Screens from PubChem BioAssay.
An excerpt weighted towards active compounds, which were near 1.6% of everything screened.
NR2E3 ag-1: agonists of human NR2E3 nuclear receptor; Q9Y5X4; CHO-S Gal4-NCOR/VP16-NR2E3 two-hybrid, luciferase; inhibition of corepressor binding, % at 3.98 µM; 0.35% of 360,000 active; AID 602229;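 active = inhibition above the mean of all tested compounds plus 3 SD, cut at about 70% in these data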;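 also: 0% = DMSO with NR2E3 transfected cells and 100% = cells lacking NR2E3 construct; higher means lower luciferase signal from less NR2E3 corepressor binding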
PG9 binder: PG9 antibody binding by small molecule. TR-FRET gp120-PG9 antibody binding. inhibition, % at 6.7 µM. 0.43% of 360,000 active. AID 624416; in the data active = inhibition above about 8.5%
NR1D1 modulator: Rev-erb alpha (human) modulation; activity, % at 10 µM; 0.79% of 370,000 active; Rev-erbα–FITC-DNA binding, fluorescence polarization, 90 min;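 active = activity above about 14%, limit read from the data; passing the limit was not always enough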;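 also: 0% = DMSO wells with 35 nM protein and 100% = DMSO wells with 750 nM protein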
Target sequence (P20393 whole entry, looked up): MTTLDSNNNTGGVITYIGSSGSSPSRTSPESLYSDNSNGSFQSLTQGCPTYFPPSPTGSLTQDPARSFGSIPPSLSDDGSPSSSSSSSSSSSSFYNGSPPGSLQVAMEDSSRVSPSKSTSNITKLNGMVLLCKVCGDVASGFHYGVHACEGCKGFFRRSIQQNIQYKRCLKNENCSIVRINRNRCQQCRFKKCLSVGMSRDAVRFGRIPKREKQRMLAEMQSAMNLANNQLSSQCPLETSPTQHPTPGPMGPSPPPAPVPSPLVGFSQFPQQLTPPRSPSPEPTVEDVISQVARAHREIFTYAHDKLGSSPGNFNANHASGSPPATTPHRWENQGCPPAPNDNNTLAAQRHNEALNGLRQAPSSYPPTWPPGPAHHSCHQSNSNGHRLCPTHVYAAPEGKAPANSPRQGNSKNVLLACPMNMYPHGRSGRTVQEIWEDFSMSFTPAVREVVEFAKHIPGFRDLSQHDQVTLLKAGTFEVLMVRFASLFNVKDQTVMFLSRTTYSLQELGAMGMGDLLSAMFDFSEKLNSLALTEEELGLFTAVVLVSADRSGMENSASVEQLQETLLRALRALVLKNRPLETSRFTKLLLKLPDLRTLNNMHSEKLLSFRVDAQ
NR2E3 ag-2: NR2E3 (human) agonism. Q9Y5X4. GST-NR2E3/biotin-RetCOR TR-FRET, 1536-well. inhibition of corepressor binding, % at 4.78 µM. 0.12% of 320,000 active. AID 2300;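 active = percent inhibition above the cutoff of mean plus 3 SD of all tested compounds, set per screening campaign, cut at about 20% in these data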;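 also: 0% = DMSO wells and 100% = biotin wells as full block of FRET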
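Test system: GST-NR2E3 and biotin-RetCOR proteins | Quantity: 1.35 nM GST-tagged NR2E3 final | Medium: Tris pH 7.5 | Also added: 7 nM biotin-RetCOR | Dosing: Compound at 4.8 µM, single dose | Timing: 5 h at 4 °C | Detection: Time-resolved FRET | Read-out basis: Percent inhibition | Benchmarks: Biotin wells as high control, 0.6% DMSO wells as low control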
VLA-4 inh: inhibition in a human VLA-4 binding assay; VLA-4 expressing cells, ligand binding flow cytometry; inhibition, % (about 7 µM as worked out from the volumes in the protocol); 0.2% of 330,000 active; AID 2557; in the data active = inhibition above about 50%
NR2E3 ag conf: confirmation of human NR2E3 agonists; shares compounds with NR2E3 ag-1; CHO-S mammalian two-hybrid NR2E3-NCOR, luciferase luminescence; inhibition, % at 3.98 µM; 51% of 2,300 active; AID 624378;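 active = average inhibition above a cutoff equal to the mean inhibition of all tested compounds plus one SD, cut at about 70% in these data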;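 also: 0% = DMSO in NR2E3 cells and 100% = DMSO in cells lacking NR2E3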
GAL4-VP16 luc: reduces GAL4-VP16 reporter signal in NR2E3 counterscreen | CHO-S GAL4-VP16 luciferase reporter, luminescence | 29% of 2,300 active | inhibition, % at 3.98 µM | shares compounds with NR2E3 ag-1;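 active = mean inhibition above a cutoff equal to the average over all tested compounds plus one standard deviation, cut at about 70% in these data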;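 also: luciferase from a UAS reporter driven by GAL4-VP16 transactivation; 0% = DMSO with VP16-transfected cells and 100% = DMSO with cells lacking VP16; higher means less reporter light so more repression of VP16 activity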
Numbers without * were called inactive; . = not tested or not shown.

SMILES	NR2E3 ag-1	PG9 binder	NR1D1 modulator	NR2E3 ag-2	VLA-4 inh	NR2E3 ag conf	GAL4-VP16 luc
CCCCOCCCNC(=O)C[C@@H]1C(=O)N2CCCC3=C2[C@@]1(C(=O)OC)CCCC3	.	.	2	.	.	.	.
CC(C)(C)c1ccc(NC(=S)NCc2cccs2)cc1	70	0	0	0	6	64	40
CCCOc1cccc(C2C(C(=O)c3ccco3)=C(O)C(=O)N2CCN(CC)CC)c1 (centres undefined)	-4	-1	0	4	-8	.	.
Cc1ccccc1CN(C)C(C)C(=O)Nc1ccccc1F (centres undefined)	-7	0	4	6	8	.	.
Cc1ccc(C(=O)C2CCN(C(=O)c3ccc(C)cc3)CC2)cc1	55	-1	0	-2	11	32	27
O=C(NC(=S)N(Cc1ccccc1)Cc1ccccc1)c1ccccc1F	65	0	-5	3	6	21	21
COc1cnc(-c2ccccn2)nc1Oc1ccccc1Cl	0	0	1	1	13	.	.
C#CCNC(=O)C[C@H]1C[C@@]2(C(=O)OC)C(=C[C@H](COCc3ccccc3)O[C@@H]2C)N(CCCCCCCC)C1=O	.	.	5	.	.	.	.
O=C(Nc1nnc(-c2cccs2)o1)c1cc(-c2ccccc2)nc2ccccc12	71*	-1	0	0	33	99*	13
C=CCn1c(SCc2c(Cl)cccc2Cl)nnc1-c1cccc(C)c1	.	.	3	.	.	.	.
COCCn1c(-c2ccccc2)nc2c(c(=O)c3ccccc3n2C)c1=O	.	.	.	-5	-7	.	.
CC(C)[C@H](NC(=O)c1ccc(Cl)cc1)C(=O)OCC(=O)N1CCN(c2ccccc2)CC1	23	1	-7	.	0	.	.
CC(=O)Nc1ccc(S(=O)(=O)N2CCN=C2SCc2ccc([N+](=O)[O-])cc2)cc1	50	1	1	0	-10	79*	49
CCOC(=O)/C(=C\Nc1ccc(OCc2ccccc2)cc1)NC(=O)c1ccccc1	.	-3	-1	.	.	.	.
CCOC(=O)/C=C/C(=O)Nc1ccccc1-c1ccccc1NC(=O)/C=C/C(=O)OCC	47	-2	1	-4	5	.	.
COc1ccc(CNc2ncnc3c2[nH]c2ccccc23)cc1	57	-1	0	1	-7	89*	72*
O=C(OCc1cn(Cc2ccccc2)nn1)N1CCCC1	.	.	-2	.	.	.	.
O=C(NCCc1ccc(F)cc1)c1ccc2c(c1)ncn2C1CCCCC1	.	.	4	.	.	.	.
COC(=O)Cn1c(=NC(=O)CSCC(=O)Nc2cc(C)on2)sc2cc(C(=O)OC)ccc21	-6	-2	5	0	-17	.	.
CCOC(=O)Cn1cc(CN2CCS(=O)(=O)N(Cc3ccc(OC)cc3)C(C(=O)OC)C2)nn1 (centres undefined)	.	.	5	.	.	.	.
O=C(Nc1ccccc1)c1cc(C2CCCCN2S(=O)(=O)Cc2cccc(C(F)(F)F)c2)on1 (centres undefined)	-24	1	6	.	.	.	.
COc1ccccc1NS(=O)(=O)c1ccc2oc(SCc3ccc(F)cc3)nc2c1	6	0	5	-3	-15	.	.
OC(c1ccc(Cl)c(F)c1)c1ncc(-c2cccc(F)c2)[nH]1 (centres undefined)	73*	1	-4	.	.	66	47
O=[N+]([O-])c1ccc(NC(=S)NCCc2ccc(F)cc2)cc1	63	-3	5	-3	.	77*	48
C[C@@H]1[C@@H](Sc2ccccc2)CC(=O)O[C@@H]1c1ccc(-c2ccccc2)cc1	-2	-2	4	4	-1	.	.
O=C(CCc1nc2ccccc2s1)c1ccccc1	-18	-1	2	-1	2	.	.
O=C(c1cc2nc(-c3ccc(F)cc3)cc(C(F)(F)F)n2n1)N1CCCCC1c1cccnc1 (centres undefined)	52	0	-6	0	12	88*	66
CCCNC(=O)C[C@H]1CC[C@H]2[C@@H](COc3ccc(NC(=O)c4cncs4)cc3C(=O)N2C)O1	.	.	25	.	.	.	.
CN(CCOc1ccc(Cl)cc1)C(=O)c1cccc(S(=O)(=O)N2CCN(Cc3ccccc3)CC2)c1	84*	1	-2	.	.	92*	74*
